Converted amounts (≈) assume the structure as drawn.

For two compounds, IC50, MIC and LC50 results are on record in ChEMBL document CHEMBL3627646, “Synthesis and biological activity of amino acid derivatives of avarone and its model compound” (Bioorg Med Chem, 2015).

Tested on in the first data set: not listed separately
Nature of the data set: Cytotoxicity against human Fem-X cells assessed as cell survival after 72 hrs by MTT assay. It counts as functional, cell-based.
Conditions: not given
The essentials:
(§1)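 Cells seeded (HeLa 2000, MDA-MB-453 3000, others 5000 per well), treated 24 h later (K562 after 2 h). Five double-diluted final concentrations, 200–12.5 μM, from 10 mM DMSO stocks, in RPMI-1640 with 10% FBS, pH 7.2, 72 h. MTT 4 h at 37 °C, SDS added, A570 read next day. Survival relative to medium control; IC50 from survival curves; triplicate; cisplatin positive control.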
In general terms: Formazan colour is commonly taken as a measure of viable cells.
Take `CC1=CCC[C@H]2[C@](C)(CC3=CC(=O)C=C(N[C@@H](C)C(=O)O)C3=O)[C@@H](C)CC[C@]12C`: the IC50 – broadly, the concentration needed to halve the response being measured – came to 10.3 µM.
On the same count and under the same terms, as for `CC(C)(C)C1=CC(=O)C=CC1=O`, the figure is 41.6 µM.

A further data set has as its system Staphylococcus aureus. Nature of the data set: Antibacterial activity against Staphylococcus aureus ATCC 6538 after 24 hrs by microbroth double dilution method. It counts as functional. As to conditions: ATCC 6538, 24 h. The essentials:
(§2)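 Microbroth double dilution in Mueller Hinton broth; compound stock 10 mg/mL in DMSO serially halved across rows. Wells inoculated with 10 μL culture at 10^6 cells/mL, incubated 37 °C for 24 h. Amikacin row as positive control, DMSO row as negative control. MIC taken as lowest concentration inhibiting bacterial growth.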
(In general: Dilution methods test growth across graded concentrations, often in twofold steps.)
For `CC1=CCC[C@H]2[C@](C)(CC3=CC(=O)C=C(N[C@@H](C)C(=O)O)C3=O)[C@@H](C)CC[C@]12C`, it took 49.1 µM (≈ 19.6 µg/mL) to inhibit growth (MIC).
As for `CC(C)(C)C1=CC(=O)C=CC1=O`, inhibition of growth (MIC) required 238 µM (≈ 39 µg/mL).

For another data set, the system named is Salmonella enterica. The experiment in a line: Antibacterial activity against Salmonella enterica ATCC 13076 after 24 hrs by microbroth double dilution method. It counts as functional. As to conditions: ATCC 13076, 24 h. In a few lines:
as §2
On to `CC1=CCC[C@H]2[C@](C)(CC3=CC(=O)C=C(N[C@@H](C)C(=O)O)C3=O)[C@@H](C)CC[C@]12C`, for which it took 195 µM (≈ 78.1 µg/mL) to inhibit growth (MIC).
The same measure, in the same setting: in the case of `CC(C)(C)C1=CC(=O)C=CC1=O` it was 475 µM (≈ 78 µg/mL).

A further data set deals with Escherichia coli. The experiment in a line: Antibacterial activity against Escherichia coli ATCC 25922 after 24 hrs by microbroth double dilution method. It counts as functional. As to conditions: ATCC 25922, 24 h. The essentials:
as §2
In the case of `CC1=CCC[C@H]2[C@](C)(CC3=CC(=O)C=C(N[C@@H](C)C(=O)O)C3=O)[C@@H](C)CC[C@]12C`, the MIC (commonly the lowest concentration that inhibits growth of the organism) stood at 49.1 µM (≈ 19.6 µg/mL).
`CC(C)(C)C1=CC(=O)C=CC1=O` registered an MIC of 238 µM (≈ 39 µg/mL).

For another data set, the system named is Clostridium sporogenes. Nature of the data set: Antibacterial activity against Clostridium sporogenes ATCC 19404 after 24 hrs by microbroth double dilution method. It counts as functional. The following applies: ATCC 19404, 24 h. In a few lines: as §2
In turn, `CC1=CCC[C@H]2[C@](C)(CC3=CC(=O)C=C(N[C@@H](C)C(=O)O)C3=O)[C@@H](C)CC[C@]12C` had an MIC of 195 µM (≈ 77.9 µg/mL).
Same read-out and setting: as for `CC(C)(C)C1=CC(=O)C=CC1=O`, the figure is 475 µM (≈ 78 µg/mL).

The next data set deals with Aspergillus brasiliensis. The experiment in a line: Antifungal activity against Aspergillus brasiliensis ATCC 16404 after 24 hrs by microbroth double dilution method. It counts as functional. The following applies: ATCC 16404, 24 h.
The compound `CC1=CCC[C@H]2[C@](C)(CC3=CC(=O)C=C(N[C@@H](C)C(=O)O)C3=O)[C@@H](C)CC[C@]12C` showed a minimum inhibitory concentration (MIC) of 1560 µM (≈ 624 µg/mL).
`CC(C)(C)C1=CC(=O)C=CC1=O` registered an MIC of 122 µM (≈ 20 µg/mL). This MIC is about 13-fold lower than that of the compound before.

The next data set has as its system Micrococcus flavus. The experiment in a line: Antibacterial activity against Micrococcus flavus ATCC 10240 after 24 hrs by microbroth double dilution method. It counts as functional. As to conditions: ATCC 10240, 24 h. In a few lines:
as §2
Compound `CC1=CCC[C@H]2[C@](C)(CC3=CC(=O)C=C(N[C@@H](C)C(=O)O)C3=O)[C@@H](C)CC[C@]12C` displayed a minimum inhibitory concentration (MIC) of 195 µM (≈ 78.1 µg/mL).
Still for that read-out and setting: as for `CC(C)(C)C1=CC(=O)C=CC1=O`, the figure is 475 µM (≈ 78 µg/mL).

Another data set relates to Pseudomonas aeruginosa. The experiment in a line: Antibacterial activity against Pseudomonas aeruginosa ATCC 9027 after 24 hrs by microbroth double dilution method. It counts as functional. As to conditions: ATCC 9027, 24 h. The essentials:
as §2
Regarding `CC1=CCC[C@H]2[C@](C)(CC3=CC(=O)C=C(N[C@@H](C)C(=O)O)C3=O)[C@@H](C)CC[C@]12C`, the MIC amounted to 195 µM (≈ 78.1 µg/mL).
As for `CC(C)(C)C1=CC(=O)C=CC1=O`, inhibition of growth (MIC) required 475 µM (≈ 78 µg/mL). This MIC is about 2.4-fold higher than that of the compound before.

A further data set deals with Artemia salina. The experiment in a line: Cytotoxicity in Brine shrimp assessed as nauplii mortality after 24 hrs. As to conditions: in vivo. It counts as organism-based. The essentials: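 Artemia salina eggs hatched in aerated tap water with dried yeast at 18–20 °C under illumination for 48 h, and freshly hatched nauplii were used. Compounds in DMSO (0.01–1 mg) were added to 950 µL artificial seawater containing 10–20 nauplii, with 5% final DMSO. After 24 h under illumination at room temperature, dead and surviving nauplii were counted and statistically analysed.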
For the compound `CC1=CCC[C@H]2[C@](C)(CC3=CC(=O)C=C(N[C@@H](C)C(=O)O)C3=O)[C@@H](C)CC[C@]12C`, the LC50 (commonly the concentration that kills 50% of the test population) was determined as 129.4 ppm.
Still for that read-out and setting: as for `CC(C)(C)C1=CC(=O)C=CC1=O`, the figure is 27.4 ppm.

A further data set relates to Proteus hauseri. The experiment in a line: Antibacterial activity against Proteus hauseri ATCC 13315 after 24 hrs by microbroth double dilution method. It counts as functional. The following applies: ATCC 13315, 24 h. In a few lines: as §2
The compound `CC1=CCC[C@H]2[C@](C)(CC3=CC(=O)C=C(N[C@@H](C)C(=O)O)C3=O)[C@@H](C)CC[C@]12C` registered an MIC of 393 µM (≈ 157 µg/mL).
The same measure, in the same setting: as for `CC(C)(C)C1=CC(=O)C=CC1=O`, the figure is 475 µM (≈ 78 µg/mL).

In the next data set the test system is Candida albicans. Nature of the data set: Antifungal activity against Candida albicans ATCC 10231 after 24 hrs by microbroth double dilution method. It counts as functional. As to conditions: ATCC 10231, 24 h.
With `CC1=CCC[C@H]2[C@](C)(CC3=CC(=O)C=C(N[C@@H](C)C(=O)O)C3=O)[C@@H](C)CC[C@]12C`, the MIC turned out to be 6.13 µM (≈ 2.45 µg/mL).
Same read-out and setting: as for `CC(C)(C)C1=CC(=O)C=CC1=O`, the figure is 122 µM (≈ 20 µg/mL).

The subject of a further data set is Micrococcus luteus. Nature of the data set: Antibacterial activity against Micrococcus luteus ATCC 4698 after 24 hrs by microbroth double dilution method. The following applies: ATCC 4698, 24 h. It counts as functional. In a few lines: as §2
Compound `CC1=CCC[C@H]2[C@](C)(CC3=CC(=O)C=C(N[C@@H](C)C(=O)O)C3=O)[C@@H](C)CC[C@]12C` showed an MIC of 97.7 µM (≈ 39.1 µg/mL).
On the same count and under the same terms, as for `CC(C)(C)C1=CC(=O)C=CC1=O`, the figure is 238 µM (≈ 39 µg/mL).

The next data set concerns MDA-MB-453. The experiment in a line: Cytotoxicity against human MDA-MB-453 cells assessed as cell survival after 72 hrs by MTT assay. It counts as functional, cell-based. As to conditions: MDA-MB-453, 72 h. In a few lines:
as §1
In the case of `CC1=CCC[C@H]2[C@](C)(CC3=CC(=O)C=C(N[C@@H](C)C(=O)O)C3=O)[C@@H](C)CC[C@]12C`, the IC50 came out at 14.7 µM.
The same measure, in the same setting: as for `CC(C)(C)C1=CC(=O)C=CC1=O`, the figure is 56.8 µM.

Another data set relates to HeLa. Nature of the data set: Cytotoxicity against human HeLa cells assessed as cell survival after 72 hrs by MTT assay. It counts as functional, cell-based.
Conditions: not given
In a few lines: as §1
`CC1=CCC[C@H]2[C@](C)(CC3=CC(=O)C=C(N[C@@H](C)C(=O)O)C3=O)[C@@H](C)CC[C@]12C`: the IC50 worked out at 11.7 µM.
The same measure, in the same setting: as for `CC(C)(C)C1=CC(=O)C=CC1=O`, the figure is 44.1 µM.

The next data set concerns MRC5. Nature of the data set: Cytotoxicity against human MRC5 cells assessed as cell survival after 72 hrs by MTT assay. It counts as cell-based. As to conditions: MRC5, 72 h. The essentials: as §1
For `CC1=CCC[C@H]2[C@](C)(CC3=CC(=O)C=C(N[C@@H](C)C(=O)O)C3=O)[C@@H](C)CC[C@]12C`, the IC50 was 157 µM.
Same read-out and setting: as for `CC(C)(C)C1=CC(=O)C=CC1=O`, the figure is above 200 µM.

Another data set deals with Bacillus subtilis. The experiment in a line: Antibacterial activity against Bacillus subtilis ATCC 6633 after 24 hrs by microbroth double dilution method. It counts as functional. As to conditions: ATCC 6633, 24 h. In a few lines: as §2
Consider `CC1=CCC[C@H]2[C@](C)(CC3=CC(=O)C=C(N[C@@H](C)C(=O)O)C3=O)[C@@H](C)CC[C@]12C`, for which 195 µM (≈ 78.1 µg/mL) was the least that counted as inhibitory (MIC).
Same read-out and setting: in the case of `CC(C)(C)C1=CC(=O)C=CC1=O` it was 238 µM (≈ 39 µg/mL).

The next data set has as its system K562. Nature of the data set: Cytotoxicity against human K562 cells assessed as cell survival after 72 hrs by MTT assay. It counts as functional, cell-based. The following applies: K562, 72 h. The essentials:
as §1
Turning to `CC1=CCC[C@H]2[C@](C)(CC3=CC(=O)C=C(N[C@@H](C)C(=O)O)C3=O)[C@@H](C)CC[C@]12C`, the IC50 was found to be 15.8 µM.
For the compound `CC(C)(C)C1=CC(=O)C=CC1=O`, the IC50 worked out at 15.5 µM.

The next data set relates to A549. Nature of the data set: Cytotoxicity against human A549 cells assessed as cell survival after 72 hrs by MTT assay. It counts as functional, cell-based. The following applies: A549, 72 h. In a few lines:
as §1
Take `CC1=CCC[C@H]2[C@](C)(CC3=CC(=O)C=C(N[C@@H](C)C(=O)O)C3=O)[C@@H](C)CC[C@]12C`: the IC50 stood at 54.3 µM.
In the case of `CC(C)(C)C1=CC(=O)C=CC1=O`, the 50% inhibitory concentration (IC50) amounted to 47 µM.

The next data set has as its system Kocuria rhizophila. The experiment in a line: Antibacterial activity against Kocuria rhizophila ATCC 9341 after 24 hrs by microbroth double dilution method. It counts as functional. The following applies: ATCC 9341, 24 h. In a few lines:
as §2
Regarding `CC1=CCC[C@H]2[C@](C)(CC3=CC(=O)C=C(N[C@@H](C)C(=O)O)C3=O)[C@@H](C)CC[C@]12C`, the minimum inhibitory concentration (MIC) was determined as 1570 µM (≈ 626 µg/mL).
Still for that read-out and setting: as for `CC(C)(C)C1=CC(=O)C=CC1=O`, the figure is 475 µM (≈ 78 µg/mL).

A further data set has as its system Saccharomyces cerevisiae. Nature of the data set: Antifungal activity against Saccharomyces cerevisiae ATCC 9763 after 24 hrs by microbroth double dilution method. It counts as functional. The following applies: ATCC 9763, 24 h.
`CC1=CCC[C@H]2[C@](C)(CC3=CC(=O)C=C(N[C@@H](C)C(=O)O)C3=O)[C@@H](C)CC[C@]12C` showed an MIC of 195 µM (≈ 77.9 µg/mL).
Still for that read-out and setting: in the case of `CC(C)(C)C1=CC(=O)C=CC1=O` it was 238 µM (≈ 39 µg/mL).
